Source: ChEMBL document CHEMBL1649231, “In vitro activities of panduratin A against clinical Staphylococcus strains” (2009)
≈ marks a conversion by molar mass, not a printed value.

Legend:
Assay type in all cases: functional
Staphylococcus aureus [1] = experiment: Antimicrobial activity against methicillin-resistant Staphylococcus aureus assessed as intermediate resistant isolates after 24 hrs by broth microdilution method
[2] = tested on: Staphylococcus haemolyticus; experiment: Antimicrobial activity against methicillin-resistant coagulase-negative Staphylococcus haemolyticus assessed as resistant isolates after 24 hrs by broth microdilution method
[3] = tested on: Staphylococcus haemolyticus; experiment: Antimicrobial activity against methicillin-susceptible coagulase-negative Staphylococcus haemolyticus assessed as resistant isolates after 24 hrs by broth microdilution method
Staphylococcus simulans [4] = experiment: Antimicrobial activity against methicillin-susceptible coagulase-negative Staphylococcus simulans assessed as resistant isolates after 24 hrs by broth microdilution method
Mammaliicoccus sciuri [5] = experiment: Antimicrobial activity against methicillin-resistant coagulase-negative Staphylococcus sciuri assessed as intermediate resistant isolates after 24 hrs by broth microdilution method
Staphylococcus hominis [6] = experiment: Bactericidal activity against methicillin-resistant coagulase-negative Staphylococcus hominis after 24 hrs by plate counting method
Mammaliicoccus sciuri [7] = experiment: Bactericidal activity against methicillin-susceptible coagulase-negative Staphylococcus sciuri after 24 hrs by plate counting method
Procedure, shortened: (§1)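 Clinical staphylococcal isolates from patient body fluids, blood, genital secretions, pus or sputum; species by conventional methods or Vitek. Twofold dilutions in Mueller-Hinton broth, inoculum 5 × 10^5 CFU/ml, 37°C aerobic 24 h (CLSI M7-A6 microdilution). About 100 μl from each well without visible growth spread on MHA; 37°C 24 h. MBC = lowest concentration giving no growth on agar.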

Mammaliicoccus sciuri [8] = experiment: Antimicrobial activity against methicillin-resistant coagulase-negative Staphylococcus sciuri assessed as resistant isolates after 24 hrs by broth microdilution method
Staphylococcus hominis [9] = experiment: Antimicrobial activity against methicillin-susceptible coagulase-negative Staphylococcus hominis assessed as resistant isolates after 24 hrs by broth microdilution method
Staphylococcus hominis [10] = experiment: Antimicrobial activity against methicillin-susceptible coagulase-negative Staphylococcus hominis after 24 hrs by broth microdilution method
Procedure, shortened: (§2)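 Clinical isolates came from blood, body fluids, genital secretions, pus or sputum, identified conventionally or by Vitek. MICs were run by CLSI M7-A6 broth microdilution in Mueller-Hinton broth with 5 × 10^5 CFU/ml inoculum. Agents were twofold serially diluted, starting from 10% DMSO. Drug-free and uninoculated controls were included. Plates were incubated aerobically at 37°C for 24 h; MIC is the lowest concentration giving no visible growth.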

[11] = tested on: Staphylococcus haemolyticus; experiment: Antimicrobial activity against methicillin-resistant coagulase-negative Staphylococcus haemolyticus assessed as susceptible isolates after 24 hrs by broth microdilution method
Staphylococcus simulans [12] = experiment: Antimicrobial activity against methicillin-resistant coagulase-negative Staphylococcus simulans after 24 hrs by broth microdilution method; procedure, shortened: as §2
Mammaliicoccus sciuri [13] = experiment: Antimicrobial activity against methicillin-susceptible coagulase-negative Staphylococcus sciuri after 24 hrs by broth microdilution method; procedure, shortened: as §2
[14] = tested on: Staphylococcus haemolyticus; experiment: Bactericidal activity against methicillin-susceptible coagulase-negative Staphylococcus haemolyticus after 24 hrs by plate counting method; procedure, shortened: as §1
Staphylococcus simulans [15] = experiment: Antimicrobial activity against methicillin-susceptible coagulase-negative Staphylococcus simulans after 24 hrs by broth microdilution method; procedure, shortened: as §2
Staphylococcus simulans [16] = experiment: Antimicrobial activity against methicillin-susceptible coagulase-negative Staphylococcus simulans assessed as susceptible isolates after 24 hrs by broth microdilution method
Procedure, shortened: (§3)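 Clinical isolates from blood, body fluids, pus, sputum or genital secretions, identified conventionally or by Vitek, were tested alongside ATCC 29213 and ATCC 12228 controls. CLSI M7-A6 broth microdilution in Mueller-Hinton broth used twofold dilutions from a 10% DMSO solution and 5 × 10^5 CFU/ml inoculum. Drug-free and uninoculated wells served as controls; incubation was aerobic at 37°C for 24 h. MIC was the lowest concentration with no visible growth.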

Staphylococcus aureus [17] = experiment: Antimicrobial activity against methicillin-susceptible Staphylococcus aureus assessed as resistant isolates after 24 hrs by broth microdilution method
[18] = tested on: Staphylococcus epidermidis; experiment: Antimicrobial activity against methicillin-resistant coagulase-negative Staphylococcus epidermidis assessed as resistant isolates after 24 hrs by broth microdilution method
Staphylococcus hominis [19] = experiment: Antimicrobial activity against methicillin-resistant coagulase-negative Staphylococcus hominis after 24 hrs by broth microdilution method; procedure, shortened: as §2
Mammaliicoccus sciuri [20] = experiment: Antimicrobial activity against methicillin-susceptible coagulase-negative Staphylococcus sciuri assessed as resistant isolates after 24 hrs by broth microdilution method
Staphylococcus aureus [21] = experiment: Antimicrobial activity against methicillin-susceptible Staphylococcus aureus assessed as susceptible isolates after 24 hrs by broth microdilution method
[22] = tested on: Staphylococcus epidermidis; experiment: Bactericidal activity against methicillin-susceptible coagulase-negative Staphylococcus epidermidis after 24 hrs by plate counting method; procedure, shortened: as §1
Staphylococcus simulans [23] = experiment: Bactericidal activity against methicillin-susceptible coagulase-negative Staphylococcus simulans after 24 hrs by plate counting method; procedure, shortened: as §1
Staphylococcus hominis [24] = experiment: Bactericidal activity against methicillin-susceptible coagulase-negative Staphylococcus hominis after 24 hrs by plate counting method; procedure, shortened: as §1
Staphylococcus simulans [25] = experiment: Antimicrobial activity against methicillin-resistant coagulase-negative Staphylococcus simulans assessed as resistant isolates after 24 hrs by broth microdilution method
[26] = tested on: Staphylococcus epidermidis; experiment: Antimicrobial activity against methicillin-susceptible coagulase-negative Staphylococcus epidermidis assessed as susceptible isolates after 24 hrs by broth microdilution method
Mammaliicoccus sciuri [27] = experiment: Antimicrobial activity against methicillin-susceptible coagulase-negative Staphylococcus sciuri assessed as susceptible isolates after 24 hrs by broth microdilution method; procedure, shortened: as §3
Staphylococcus hominis [28] = experiment: Antimicrobial activity against methicillin-resistant coagulase-negative Staphylococcus hominis assessed as intermediate resistant isolates after 24 hrs by broth microdilution method
[29] = tested on: Staphylococcus epidermidis; experiment: Bactericidal activity against methicillin-resistant coagulase-negative Staphylococcus epidermidis after 24 hrs by plate counting method
Staphylococcus aureus [30] = experiment: Antimicrobial activity against methicillin-resistant Staphylococcus aureus assessed as resistant isolates after 24 hrs by broth microdilution method
Staphylococcus aureus [31] = experiment: Bactericidal activity against methicillin-resistant Staphylococcus aureus after 24 hrs by plate counting method; conditions: Staphylococcus aureus, 24 h
[32] = tested on: Staphylococcus haemolyticus; experiment: Antimicrobial activity against methicillin-susceptible coagulase-negative Staphylococcus haemolyticus assessed as susceptible isolates after 24 hrs by broth microdilution method
Mammaliicoccus sciuri [33] = experiment: Bactericidal activity against methicillin-resistant coagulase-negative Staphylococcus sciuri after 24 hrs by plate counting method; procedure, shortened: as §1
Staphylococcus hominis [34] = experiment: Antimicrobial activity against methicillin-resistant coagulase-negative Staphylococcus hominis assessed as susceptible isolates after 24 hrs by broth microdilution method
[35] = tested on: Staphylococcus haemolyticus; experiment: Antimicrobial activity against methicillin-resistant coagulase-negative Staphylococcus haemolyticus assessed as intermediate resistant isolates after 24 hrs by broth microdilution method
Staphylococcus hominis [36] = experiment: Antimicrobial activity against methicillin-resistant coagulase-negative Staphylococcus hominis assessed as resistant isolates after 24 hrs by broth microdilution method
Staphylococcus hominis [37] = experiment: Antimicrobial activity against methicillin-susceptible coagulase-negative Staphylococcus hominis assessed as susceptible isolates after 24 hrs by broth microdilution method
[38] = Staphylococcus epidermidis, 24 h

Compound: CC[C@H]1OC(=O)[C@H](C)[C@@H](O[C@H]2C[C@@](C)(OC)[C@@H](O)[C@H](C)O2)[C@H](C)[C@@H](O[C@@H]2O[C@H](C)C[C@H](N(C)C)[C@H]2O)[C@](C)(O)C[C@@H](C)C(=O)[C@H](C)[C@@H](O)[C@]1(C)O [ERYTHROMYCIN]
- Activity (Staphylococcus aureus [1]): 0%
- Activity [2]: 74%
- Activity [3]: 27%
- Activity (Staphylococcus simulans [4]): 27%
- Activity (Mammaliicoccus sciuri [5]): 15%
- MBC50 (Staphylococcus hominis [6]): 32 µg/mL (≈ 43.6 µM)
- MBC (Staphylococcus hominis [6]; Staphylococcus hominis, 24 h): 1 µg/mL (≈ 1.36 µM)
- MBC50 (Mammaliicoccus sciuri [7]): 2 µg/mL (≈ 2.73 µM)
- MBC (Mammaliicoccus sciuri [7]; Mammaliicoccus sciuri, 24 h): 1 µg/mL (≈ 1.36 µM)
- Activity (Mammaliicoccus sciuri [8]): 74%
- Activity (Staphylococcus hominis [9]): 27%
- MIC (Staphylococcus hominis [10]): 0.5 µg/mL (≈ 0.681 µM)
- MIC50 (Staphylococcus hominis [10]): 0.5 µg/mL (≈ 0.681 µM)
- MIC90 (Staphylococcus hominis [10]): 16 µg/mL (≈ 21.8 µM)
- Activity [11]: 11%
- MIC50 (Staphylococcus simulans [12]): 16 µg/mL (≈ 21.8 µM)
- MIC90 (Staphylococcus simulans [12]): 32 µg/mL (≈ 43.6 µM)
- MIC (Mammaliicoccus sciuri [13]): 0.5 µg/mL (≈ 0.681 µM)
- MIC50 (Mammaliicoccus sciuri [13]): 0.5 µg/mL (≈ 0.681 µM)
- MIC90 (Mammaliicoccus sciuri [13]): 16 µg/mL (≈ 21.8 µM)
- MBC50 [14]: 2 µg/mL (≈ 2.73 µM)
- MBC ([14]; Staphylococcus haemolyticus, 24 h): 1 µg/mL (≈ 1.36 µM)
- MIC (Staphylococcus simulans [15]): 0.5 µg/mL (≈ 0.681 µM)
- MIC50 (Staphylococcus simulans [15]): 0.5 µg/mL (≈ 0.681 µM)
- MIC90 (Staphylococcus simulans [15]): 16 µg/mL (≈ 21.8 µM)
- Activity (Staphylococcus simulans [16]): 50%
- Activity (Staphylococcus aureus [17]): 40%
- Activity [18]: 74%
- MIC50 (Staphylococcus hominis [19]): 16 µg/mL (≈ 21.8 µM)
- MIC90 (Staphylococcus hominis [19]): 32 µg/mL (≈ 43.6 µM)
- Activity (Mammaliicoccus sciuri [20]): 27%
- Activity (Staphylococcus aureus [21]): 56%
- MBC50 [22]: 2 µg/mL (≈ 2.73 µM)
- MBC [22, 38]: 1 µg/mL (≈ 1.36 µM)
- MBC50 (Staphylococcus simulans [23]): 2 µg/mL (≈ 2.73 µM)
- MBC (Staphylococcus simulans [23]; Staphylococcus simulans, 24 h): 1 µg/mL (≈ 1.36 µM)
- MBC50 (Staphylococcus hominis [24]): 2 µg/mL (≈ 2.73 µM)
- MBC (Staphylococcus hominis [24]; Staphylococcus hominis, 24 h): 1 µg/mL (≈ 1.36 µM)
- Activity (Staphylococcus simulans [25]): 74%
- Activity [26]: 50%
- Activity (Mammaliicoccus sciuri [27]): 50%
- Activity (Staphylococcus hominis [28]): 15%
- MBC50 [29]: 32 µg/mL (≈ 43.6 µM)
- MBC [29, 38]: 1 µg/mL (≈ 1.36 µM)
- Activity (Staphylococcus aureus [30]): 100%
- MBC (Staphylococcus aureus [31]): 32 µg/mL (≈ 43.6 µM)
- Activity [32]: 50%
- MBC50 (Mammaliicoccus sciuri [33]): 32 µg/mL (≈ 43.6 µM)
- MBC (Mammaliicoccus sciuri [33]; Mammaliicoccus sciuri, 24 h): 1 µg/mL (≈ 1.36 µM)
- Activity (Staphylococcus hominis [34]): 11%
- Activity [35]: 15%
- Activity (Staphylococcus hominis [36]): 74%
- Activity (Staphylococcus hominis [37]): 50%
